RGS4 pot – RGS4 potentiation or activation. 310,000 compounds, 0.92% hits. B-score at 10 µM. HEK293 M3R/inducible RGS4, carbachol calcium flux Fluo4; hits give low values;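 active = B-score of the integrated calcium signal more than 4 SD below the library mean, with starting fluorescence not abnormally high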;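 note: negative B-score means reduced calcium response which marks RGS4 activation or potentiation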
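System – HEK293 FlpIn-TREx cells, stable M3R, doxycycline-inducible RGS4 · Reagent – ECmax carbachol challenge · Times – compound preincubation 20 min at room temperature before agonist · Technique – Fluo4 fluorescence kinetic imaging of calcium · Measure – B score of integrated Fluo4 ratio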
RGS4 inh – inhibitors of human RGS4; B-score at 10 µM; P49798; 310,000 compounds, 0.45% hits; HEK293 M3R/RGS4 inducible, Fluo-4 calcium flux; hits give high values; triggered by carbachol at its EC20; AID 463165;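 active = B-score, a plate-corrected calcium signal, over three deviations above library mean, with baseline fluorescence within five deviations of library mean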;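 note: RGS4 expression induced by doxycycline in cells with stable M3 receptor; B-score is computed from the integrated fluorescence ratio over baseline after carbachol; higher B-score means a larger calcium signal and so more RGS4 inhibition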
Target sequence (P49798 whole entry, looked up): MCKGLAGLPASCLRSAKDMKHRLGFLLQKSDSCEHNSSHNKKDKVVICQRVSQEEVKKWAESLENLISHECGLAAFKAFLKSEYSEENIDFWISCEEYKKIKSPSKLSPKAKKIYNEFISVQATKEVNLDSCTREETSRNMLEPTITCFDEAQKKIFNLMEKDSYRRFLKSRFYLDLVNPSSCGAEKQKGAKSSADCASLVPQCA
MrgX1 PAM – human MrgX1 positive allosteric modulation, primary screen | MrgX1-HEK293, Fluo-4 calcium flux, FDSS; hits give high values | B-score at 10 µM | Q96LB2 | 310,000 compounds, 0.63% hits;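 active = plate-corrected calcium response at least 3 library SD above typical, normal starting fluorescence, not activating the receptor alone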;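 note: compound read alongside a low EC10 to EC30 dose of BAM8-22 agonist; peak minus trough fluorescence over baseline measured at the second addition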
Target sequence (Q96LB2 whole entry, looked up): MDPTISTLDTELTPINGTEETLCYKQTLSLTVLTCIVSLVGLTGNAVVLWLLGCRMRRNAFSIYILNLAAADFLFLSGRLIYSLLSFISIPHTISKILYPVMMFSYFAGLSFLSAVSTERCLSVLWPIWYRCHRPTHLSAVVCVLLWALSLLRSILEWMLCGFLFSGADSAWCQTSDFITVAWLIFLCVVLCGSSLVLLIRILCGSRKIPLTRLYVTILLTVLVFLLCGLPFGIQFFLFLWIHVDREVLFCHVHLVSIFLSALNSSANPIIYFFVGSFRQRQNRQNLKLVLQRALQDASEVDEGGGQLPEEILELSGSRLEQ
MrgX1 agonist – activates human MrgX1 receptor signaling. Q96LB2. MrgX1-HEK293 cells, Fluo-4 calcium fluorescence, agonist mode; hits give high values. B-score at 10 µM. 310,000 compounds, 0.44% hits;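 active = calcium response B-score plate-corrected fluorescence ratio at least 3 library SD, with starting fluorescence B-score inside 5 SD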
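System: HEK293 cells stably expressing human MrgX1 receptor; Dosing: test compound in the initial addition of three; Schedule: overnight plating, then 30 min 37 °C plus 30 min room-temperature dye loading; Detection: kinetic calcium dye fluorescence, Fluo-4 NW; Controls: per-plate positive and negative controls for Z′ factor.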
MrgX1 antagonist – blocks BAM8-22 activation of human MrgX1 receptor; MRGX1-HEK293 calcium flux, Fluo-4, BAM8-22 antagonism; hits give low values; B-score at 10 µM; 310,000 compounds, 1.3% hits;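 active = calcium-response B-score plate-corrected more than 3 library SD below zero, starting fluorescence within 5 deviations, no agonist response on first addition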;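 note: peak minus trough fluorescence over baseline after final BAM8-22 challenge near maximal dose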
Starred values were filed as active, the others as inactive; i = inactive; · = no result given. Compounds with a hit are over-represented: about 3.5% of the library has one in this group of screens.

SMILES	RGS4 pot	RGS4 inh	MrgX1 PAM	MrgX1 agonist	MrgX1 antagonist
Cc1ccc(C)c(N2C(=N)S/C(=C\c3ccc(-c4ccccc4C(=O)O)o3)C2=O)c1	i	i	11.5*	i	i
C[C@@H](CN=[N+]=[N-])CN1CC[C@H](C(C)(C)C)CCC1=O	i	i	i	i	i
O=[N+]([O-])c1cc([N+](=O)[O-])c(Oc2c(F)ccc(F)c2F)cc1NN1CCCCC1	-7.17*	i	i	i	i
O=[N+]([O-])c1ccc(N/N=C/c2c[nH]c3ccccc23)cc1	i	i	i	i	-9.09*
O=C(c1cc(F)c(F)cc1Cl)N1CCOCC1	i	i	i	i	i
Cc1ccc(/C(=N\O)c2oc3c(C)c4oc(=O)cc(C)c4cc3c2C)cc1	-8.08*	i	10.2*	i	i
CC1(C)O[C@@H]1COc1c2ccoc2cc2oc(=O)ccc12	i	i	i	i	i
Cc1ccc(CSCc2ccc(C(=O)NCCCN3CCOCC3)o2)cc1	i	i	6.69*	i	i
CCOC(=O)COc1ccccc1/C=N\NC(=O)c1cc2c(ccc3ccccc32)o1	-8.77*	i	i	i	i
COc1ccc(NC(=O)c2ccc(NS(=O)(=O)c3c(C)noc3C)cc2)cc1OC	i	i	i	i	i
CN(C)CCCNC(=O)/C(=C/c1ccc(-c2ccc([N+](=O)[O-])cc2)o1)NC(=O)c1ccccc1	i	i	i	i	-5.72*
Cc1ccc(CCNC(=O)c2nnn(-c3cccc(C)c3)c2N)cc1	i	i	i	i	i
N=C1/C(=C/c2ccc(OCc3ccccc3)cc2)C(=O)N=C2SC(CC(=O)N3CCOCC3)=NN12	i	i	9.74*	i	i
CN(CCOc1ccccc1)CC(=O)Nc1ccc(Cl)cc1[N+](=O)[O-]	i	i	12.9*	i	i
CC1(C)CC(=O)C(C2C3=C(CC(C)(C)CC3=O)Oc3c(Br)cc(Br)cc32)=C(O)C1 (stereo not given)	i	i	i	52.2*	i
CC12COC3(C(=O)Nc4ccc([N+](=O)[O-])cc4)CC1CCC32C (stereo not given)	i	i	8.37*	i	i
O=C1S/C(=C\c2ccc(Cl)cc2)C(=O)N1CCn1cnnn1	i	i	i	i	i
Cc1cccc(CSc2nc3c(c(-c4cccs4)c2C#N)CN(C)CC3)c1	i	i	8.74*	i	i
CC(=O)c1cccc(NS(=O)(=O)c2ccc(-c3cnc(C4CC4)o3)cc2)c1	i	i	i	i	i
CCCCCCNc1c([N+](=O)[O-])c(=O)sc2ccccc12	i	i	i	i	i
Cc1ccc(CSCCNC(=O)CN(c2cccc([N+](=O)[O-])c2)S(C)(=O)=O)cc1	i	i	9.91*	i	i
CCOC(=O)c1cnc(Nc2nc3ccccc3o2)nc1CSC(=S)N(CC)CC	i	i	i	i	i
O=C(Cc1cccc2ccccc12)Nc1ccc(N2CCOCC2)cc1	i	i	i	i	i
N#Cc1c(-c2ccc(F)cc2)cc(-c2cccnc2)nc1N	i	i	i	i	i
O=C(N/N=C/c1cc(Br)c(O)c(Br)c1)c1cc2c(ccc3ccccc32)o1	-7.28*	i	i	i	i
SMILES	RGS4 pot	RGS4 inh	MrgX1 PAM	MrgX1 agonist	MrgX1 antagonist
CN1C2CCC1CC(OC(=O)C(CO)c1ccccc1)C2 (stereo not given)	·	·	i	i	i
C(=N\Nc1nc(-c2ccccc2)cs1)/c1ccncc1	i	i	i	i	i
O=C(CSc1nnc(CNC(=O)c2ccc(F)cc2)o1)NCc1ccc(F)cc1	i	i	i	i	i
C/C(=N\S(=O)(=O)c1ccc(C)cc1)N(C)C	i	i	i	i	i
CC(C)(C)c1cc(/C=N/NC(=O)C[n+]2ccccc2)cc(C(C)(C)C)c1O	-7.04*	i	i	i	i
CCN(CC)c1ccc(/C=C/C(=O)c2cccnc2)cc1	i	i	i	i	i
CCN(CCn1cccn1)C(=O)CC1C(=O)NCCN1Cc1ccc(F)cc1 (stereo not given)	i	i	i	29.1*	i
OCCOCCn1c(C(CO)Nc2nc(-c3ccccc3Br)cs2)nc2ccccc21 (stereo not given)	i	i	i	i	i
C=CCC(CC=C)(NC(=O)c1cccc(C)c1)c1ccccc1	i	i	i	i	i
CN(C)c1ccc(/C=C2\C(=N)N3C(=NC2=O)Sc2cc(S(C)(=O)=O)ccc23)cc1	i	i	i	29.5*	i
COc1ccc(C(=O)NCC(=O)N/N=C(\C)Cc2ccccc2)cc1	i	i	7.02*	i	i
CCC(NC(=O)c1ccncc1)c1ccccc1 (stereo not given)	i	i	i	i	i
Cc1onc(-c2cccc(Cl)c2Cl)c1C(=O)O/N=C(\N)c1ccc([N+](=O)[O-])o1	-8.7*	i	i	i	i
O=C(C1CCN(S(=O)(=O)c2ccccc2)CC1)N1CCN(Cc2ccccc2)CC1	i	i	i	i	i
COc1ccc(NC(=O)N2CCN(c3nc(-c4cccc(OC)c4)cs3)CC2)cc1	-6.99*	i	i	i	i
CC(C)[C@H](NC(=O)c1nn(Cc2ccccc2)c(=O)c2ccccc12)C(=O)O	i	i	i	i	i
Nc1nc(Cl)cc(Nc2ccccc2Cl)n1	i	i	i	i	i
Cc1c[nH]c(=O)c([N+](=O)[O-])c1	i	i	i	i	i
CC(OC(=O)/C(C#N)=C/c1ccc(N(C)C)cc1)C(=O)N(C)c1ccccc1 (stereo not given)	-7.2*	i	i	i	i
CCCCOc1ccc(C(=O)N2CCC(C)CC2)cc1	i	i	i	i	i
Fc1ccc(NC(=S)Nc2ccc(F)c(Cl)c2)cc1Cl	i	i	i	i	-4.79*
O=C(CC1C(=O)NCCN1Cc1cccc(F)c1F)NCCCC1CCCC1 (stereo not given)	i	i	i	i	i
COc1cc(/C=N/NC(=O)C(=O)N2CCCC2)ccc1O	i	i	i	i	-6.67*
Cc1c(Cc2ccccc2)c(=O)oc2cc(OCC(=O)NCC3CCC(C(=O)O)CC3)ccc12 (stereo not given)	i	i	i	i	i
Cc1ccc(S(=O)(=O)N2CCOC23CCN(C(=O)C(=O)NCc2ccccc2)CC3)cc1	i	i	i	i	i
CCOC1Cc2ccccc2N(C(N)=O)c2ccccc21 (stereo not given)	i	i	i	i	i
Cc1c(-c2ccccc2)oc2c(C(=O)OCC(=O)Nc3ccc(C(N)=O)cc3)cccc2c1=O	i	i	i	i	i

Screens: PubChem, Johns Hopkins Ion Channel Center
